Source: PubChem BioAssay (Broad Institute)
Statin myotox sup: suppressors of simvastatin-induced myotoxicity in C2C12 myotubes. ATP luminescence, 48 h; scaled: DMSO 0, geranylgeraniol control 100. rescue of ATP level, % at 7.49 µM. 330,000 tested, 0.78% active. AID 602340;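 active = mean ATP rescue above about 67%, or every replicate alone reaching that limit, limit read from the data, passing the limit was not always enough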;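 note: myotubes were challenged with 10 µM simvastatin during compound exposure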
SR-BI DiI inh: blocks mouse SR-BI lipid uptake from DiI-HDL; Q61009; ldlA[mSR-BI] CHO cells, DiI-HDL uptake fluorescence, 3 h; inhibition, % at 12.5 µM; 320,000 tested, 0.96% active; AID 488896;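 active = mean replicate inhibition of at least 70% and a set share of replicates each scoring 70 or more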
Target sequence (Q61009 whole entry, looked up): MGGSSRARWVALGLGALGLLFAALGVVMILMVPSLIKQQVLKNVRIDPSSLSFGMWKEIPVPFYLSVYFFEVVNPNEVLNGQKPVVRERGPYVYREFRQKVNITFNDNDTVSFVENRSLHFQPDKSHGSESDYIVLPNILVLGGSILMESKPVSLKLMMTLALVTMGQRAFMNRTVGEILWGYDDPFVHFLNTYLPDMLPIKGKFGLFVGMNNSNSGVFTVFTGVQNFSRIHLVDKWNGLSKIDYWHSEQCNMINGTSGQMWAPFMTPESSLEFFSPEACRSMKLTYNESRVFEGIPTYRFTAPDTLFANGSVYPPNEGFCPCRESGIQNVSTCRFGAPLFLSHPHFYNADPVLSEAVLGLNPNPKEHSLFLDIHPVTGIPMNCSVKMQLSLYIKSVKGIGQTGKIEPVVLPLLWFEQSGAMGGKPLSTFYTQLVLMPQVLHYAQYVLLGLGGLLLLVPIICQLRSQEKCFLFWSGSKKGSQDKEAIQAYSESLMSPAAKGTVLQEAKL
Vif inh: blocks HIV Vif function; inhibition, % at 7.49 µM; 340,000 tested, 0.35% active; HEK293T cells, Vif self-association by quenched fluorescence, imaging, 24 h; in the data active = inhibition above about 50%, passing the limit was not always enough
SR-BI uptake up: activators of SR-BI mediated HDL lipid uptake | 320,000 tested, 0.096% active | activation, % at 12.5 µM | AID 504775 | CHO ldlA[mSR-BI] cells, DiI-HDL uptake fluorescence, 3 h; 100 = double the neutral-control signal;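 active = mean replicate activation of at least 60% and every replicate at or above 60%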
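system = CHO ldlA[mSR-BI] cells, LDL receptor-null, SR-BI overexpressing | medium = Ham's F12 with 0.5% BSA, HEPES 25 mM, pH 7.4 | probe or stimulus = DiI-HDL 10 µg/mL | compound dosing = single-point compound dose | incubation = compound exposure 3 h, 37 °C | technique = DiI fluorescence, bottom read | read-out = cell-associated DiI fluorescence as measure of HDL uptake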
Large screens that a line does not name were inactive. Hits are enriched below; roughly 1.7% of the tested compounds scored in any of these assays.

Cc1cccc(OCC(=O)Nc2cc(C)c(C)cc2O)c1	none
COc1cc2c(cc1NC(=O)C(Cl)Cl)-c1ccc(NC(=O)C(Cl)Cl)cc1C2	SR-BI DiI inh 83.0 (no result: Statin myotox sup)
CCOC(=O)c1[nH]c2c(c1C)C(=O)CC(c1ccco1)C2 (configuration not stated)	Vif inh inconclusive
CCOc1ccc(NC(=O)/C(C#N)=C\c2ccc(N3CCCC3)c(C)c2)cc1	SR-BI DiI inh 100.7, Vif inh 53.6 (no result: Statin myotox sup)
O=C(N[C@H]1CC[C@H](CC(=O)N2CCCCC2)O[C@@H]1CO)c1ccccn1	none (no result: SR-BI DiI inh, Vif inh, SR-BI uptake up)
COCCNC(=O)C[C@H]1CC[C@@H](NC(=O)NC2CCCC2)[C@@H](CO)O1	none (no result: SR-BI DiI inh, Vif inh, SR-BI uptake up)
COc1cc(NC(=O)COc2ccccc2)ccc1NC(=O)c1ccco1	Vif inh 66 (no result: SR-BI DiI inh, SR-BI uptake up)
N#Cc1ccc(NC(=O)Nc2cccc(C#N)c2)cc1	none (no result: Statin myotox sup)
CCOC(=O)C1C(c2cc(OC)c(OC)c(OC)c2)NC(=S)NC1(O)C(F)(F)F (configuration not stated)	Statin myotox sup 101 (no result: SR-BI DiI inh, SR-BI uptake up)
CC(=O)Nc1sc(N/N=C/c2ccccc2)nc1-c1ccc(C)cc1	none (no result: Statin myotox sup, SR-BI DiI inh, SR-BI uptake up)
S=C(c1ccc(-c2ccccc2Cl)o1)N1CCOCC1	Statin myotox sup 78 (no result: Vif inh)
COC(=O)c1cc2n(n1)CCN(Cc1ccc(OC)cc1)C2=O	none (no result: Vif inh)
Cc1ccccc1Cn1ccc(NC(=O)c2cc3nc(-c4ccco4)cc(C(F)(F)F)n3n2)n1	none (no result: Statin myotox sup)
CCOc1ccc(NC(=O)CNC(=O)c2nn(-c3ccc(OC)c(OC)c3)c(=O)c3ccccc23)cc1	none
COC(=O)C(Cc1ccc(OC(=O)c2ccc(Cl)cc2)cc1)N1Cc2ccccc2C1=O (configuration not stated)	Statin myotox sup 84
Cc1ccc(-n2nc(C)cc2NC(=O)c2ccc(C)s2)cc1	SR-BI DiI inh 86.7
CCC1(C)C2(C#N)C(N)=NC(OC)(OC)C12C#N (configuration not stated)	Statin myotox sup 72
N#C/C(C(=O)N1CCCCC1)=C1/N=C(NC(=O)c2ccc(F)cc2)c2ccccc21	Statin myotox sup 86.5
Cc1cc(Cl)ccc1OC(C)C(=O)Nc1ccccc1N1CCOCC1 (configuration not stated)	Statin myotox sup 93.9
Cc1cc(Cl)c(S(=O)(=O)N2CC(C)OC(C)C2)cc1OCC(N)=O (configuration not stated)	Statin myotox sup 135.5
Cc1ccc2c(c1)c1c3n2CCN(C(=O)CN2CCN(C)CC2)C3CCC1 (configuration not stated)	none (no result: Vif inh)
Cc1ccc2nc(NNC(=O)c3ccc(S(=O)(=O)N4CCc5ccccc5C4)cc3)sc2c1	SR-BI DiI inh 119
COc1ccc(C2CC(c3cccc(Cl)c3)=NN2c2ccc(S(N)(=O)=O)cc2)cc1 (configuration not stated)	SR-BI DiI inh 77
Cc1nnsc1NC(=O)OCc1ccc(C(F)(F)F)cc1	Statin myotox sup 105
CCCC(=O)Nc1ccc(C(=O)Nc2cccc(OC)c2)cc1	SR-BI DiI inh 74 (no result: Statin myotox sup)
CN1CCN(c2nc3c(c(=O)n(C)c(=O)n3C)n2Cc2cccc3ccccc23)CC1	Statin myotox sup 116 (no result: SR-BI uptake up)
CCN1C(=O)/C(=C2/C=Cc3ccccc3N2C)OC1=S	Statin myotox sup 117.9
COc1ccc(C2CC(c3ccncc3)=NN2c2ccc(S(N)(=O)=O)cc2)cc1 (configuration not stated)	Vif inh 93
O=C(NCCC1=CCCCC1)C1COc2ccccc2O1 (configuration not stated)	Statin myotox sup 146
CO[C@@H]1CN(C)C(=O)c2cc(NC(C)=O)ccc2OC[C@H](C)NC[C@H]1C	none (no result: SR-BI DiI inh, Vif inh, SR-BI uptake up)
Cc1cc(C)n(-c2ccc(C(=O)Nc3cc(C(F)(F)F)ccc3N3CCOCC3)cc2)n1	none (no result: Statin myotox sup)
C[C@@H]1CN([C@H](C)CO)S(=O)(=O)c2ccc(-c3cccnc3)cc2O[C@@H]1CN(C)C(=O)C1CCCCC1	none (no result: SR-BI DiI inh, Vif inh, SR-BI uptake up)
COc1cccc(-c2cc(=O)c3cc(NC(=O)c4ccccc4)ccc3[nH]2)c1	Vif inh 194
O=C(Nc1nc2c(s1)CCCC2)c1ccc(S(=O)(=O)N2CCCc3ccccc32)cc1	none (no result: Statin myotox sup)
CC(C)c1ccc(S(=O)(=O)Nc2ccc(SC(F)F)cc2)cc1	none (no result: Statin myotox sup)
COc1ccc(/C=C/C(=O)Nc2cccc(S(=O)(=O)NC3=NCCCCC3)c2)cc1	none (no result: SR-BI DiI inh, SR-BI uptake up)
O=C(NCCc1ccccc1)C1CCN(C(=O)Nc2ccccc2)CC1	none
O=C(C1CC1)N1[C@@H](CO)[C@@H]2c3ccccc3N(S(=O)(=O)c3ccccc3)C[C@@H]21	none (no result: SR-BI DiI inh, Vif inh, SR-BI uptake up)
CN(CC(=O)NCCCN1CCOCC1)S(=O)(=O)c1ccc(Br)cc1	SR-BI DiI inh 78 (no result: Statin myotox sup)
